In ChEMBL document CHEMBL5257161, “Mycobacterium tuberculosis CitA activity is modulated by cysteine oxidation and pyruvate binding” (RSC Med Chem, 2023) one finds ΔTm and Activity data, which are given here for five compounds.

Test [1] addresses T1, Putative citrate synthase 2 (Mycobacterium tuberculosis) (UniProt P9WPD3).
T1 sequence (whole entry): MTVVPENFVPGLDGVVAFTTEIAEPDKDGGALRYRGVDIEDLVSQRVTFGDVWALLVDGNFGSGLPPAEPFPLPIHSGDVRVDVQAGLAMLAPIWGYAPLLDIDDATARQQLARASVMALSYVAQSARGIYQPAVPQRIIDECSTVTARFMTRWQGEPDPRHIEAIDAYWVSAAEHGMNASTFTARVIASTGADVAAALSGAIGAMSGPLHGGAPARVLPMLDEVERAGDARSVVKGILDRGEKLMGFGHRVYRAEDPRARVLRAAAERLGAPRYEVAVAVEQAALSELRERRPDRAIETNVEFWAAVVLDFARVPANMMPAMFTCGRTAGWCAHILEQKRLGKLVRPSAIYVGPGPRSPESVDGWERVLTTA
The test is described as follows: Binding affinity to Mycobacterium tuberculosis wild type CitA expressed in Escherichia coli cells assessed as change in melting temperature by thermal shift assay. The procedure, abridged: (§1)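 Thermal shift used 25 μM purified protein in 50 mM Tris pH 8.0 with 2 mM ligand (sodium pyruvate, OAA, or both), plus Protein Thermal Shift dye at 2X final. ΔTm was taken from the melt-curve derivative relative to protein without ligand.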

Test [2] deals with T1, Putative citrate synthase 2 (Mycobacterium tuberculosis). Put plainly: Binding affinity to Mycobacterium tuberculosis wild type CitA expressed in Escherichia coli cells assessed as change in melting temperature in presence of pyruvate by thermal shift assay. In outline: as §1
Test [3] shares this target. The test is described as follows: Binding affinity to Mycobacterium tuberculosis wild type CitA expressed in Escherichia coli cells assessed as change in melting temperature in presence of oxaloacetate by thermal shift assay. The procedure, abridged:
as §1

For test [4] the target is unchanged. The test is described as follows: Inhibition of Mycobacterium tuberculosis wild type CitA expressed in Escherichia coli cells by UV spectrophotometric based analysis. In outline:
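Michael acceptor compounds were added directly to the DTNB/OAA/AcCoA reaction with 10 nM CitA in 50 mM Tris pH 8.0 at 25 °C, read at 412 nm. The screen used 20 μM compound. Dose–response data were fitted to the Hill equation for apparent IC50. A control measured how fast the compounds react with reaction components.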

Regarding `O=C(O)CO`, in test [1], the thermal shift (ΔTm) (commonly the shift of the melting midpoint relative to a reference) worked out at 0.15 °C. Consider `O=C(O)CC(=O)C(=O)O`, for which the ΔTm in test [1] is 11.2 °C; in test [2], 12.3 °C.

For `CC(=O)C(=O)O`, the results for the ΔTm in test [1] and in test [3] were 2.31 °C and 12.3 °C, respectively. In addition, in test [4], the Activity entry was “Dose-Dependent Effect”. Take `O=CC(=O)O`: the ΔTm in test [1] was 0.1 °C. On the same count and under the same terms, as for `CC(=O)CC(=O)O`, the figure is 0.19 °C.
